Compound activity from PubChem BioAssay.
KCNK3 inh – human KCNK3 channel inhibition, primary screen; O14649; CHO-KCNK3 thallium flux, FluxOR fluorescence; stronger effect = lower value; B-score at 10 µM; 0.84% of 340,000 active; AID 602410;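 active = B-score under library mean minus 4 SD, starting fluorescence ratio at most library mean plus 5 SD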;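 also: more negative B-score means stronger inhibition of thallium flux through KCNK3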
hERG rescue – hERG (human) protection from proarrhythmic block; Q12809; CHO-hERG, FluxOR thallium flux, dofetilide IC70 present; activation (rescue from dofetilide block), less the hit threshold, % at 10 µM; 0.51% of 310,000 active; AID 1511;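 active = activation above the mean of controls blocked by dofetilide plus 5 SD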;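 also: thallium influx through hERG after potassium depolarization seen as dye fluorescence rise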
Kir21 block – inhibitors of mouse Kir2.1 inward-rectifier potassium channel; 0.85% of 310,000 active; HEK293-Kir2.1, FluxOR thallium flux fluorescence; stronger effect = lower value; B-score at 10 µM; P35561;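 active = fluorescence ratio B-score at or below minus 3 SD of library scores, with starting-brightness B-score within 2 SD, cut at about -4.2 in these data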;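 also: channel flux triggered by added potassium and thallium sulfate stimulus; B-score of peak minus minimum fluorescence over baseline after thallium stimulus; more negative B-score means stronger Kir2.1 block with less thallium influx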
KCNK9 inh-1 – blocks the human KCNK9 two-pore domain potassium channel | 1.2% of 310,000 active | HEK293 KCNK9, FluxOR thallium flux fluorescence; stronger effect = lower value | Q9NPC2 | B-score at 10 µM;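 active = ratio B-score over 3 SD below the library mean, with starting fluorescence within 5 SD of its mean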;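 also: negative B-score means less thallium flux so channel inhibition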
KCNQ1 act – potentiates or activates the human KCNQ1 potassium channel | AID 2648 | CHO-K1 KCNQ1, thallium flux FluxOR fluorescence; stronger effect = higher value | 0.35% of 310,000 active | B-score at 10 µM;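 active = fluorescence ratio B-score, a plate-corrected score, at least three library SD, with initial intensity B-score within 5 SD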
Target sequence (P51787 whole entry, looked up): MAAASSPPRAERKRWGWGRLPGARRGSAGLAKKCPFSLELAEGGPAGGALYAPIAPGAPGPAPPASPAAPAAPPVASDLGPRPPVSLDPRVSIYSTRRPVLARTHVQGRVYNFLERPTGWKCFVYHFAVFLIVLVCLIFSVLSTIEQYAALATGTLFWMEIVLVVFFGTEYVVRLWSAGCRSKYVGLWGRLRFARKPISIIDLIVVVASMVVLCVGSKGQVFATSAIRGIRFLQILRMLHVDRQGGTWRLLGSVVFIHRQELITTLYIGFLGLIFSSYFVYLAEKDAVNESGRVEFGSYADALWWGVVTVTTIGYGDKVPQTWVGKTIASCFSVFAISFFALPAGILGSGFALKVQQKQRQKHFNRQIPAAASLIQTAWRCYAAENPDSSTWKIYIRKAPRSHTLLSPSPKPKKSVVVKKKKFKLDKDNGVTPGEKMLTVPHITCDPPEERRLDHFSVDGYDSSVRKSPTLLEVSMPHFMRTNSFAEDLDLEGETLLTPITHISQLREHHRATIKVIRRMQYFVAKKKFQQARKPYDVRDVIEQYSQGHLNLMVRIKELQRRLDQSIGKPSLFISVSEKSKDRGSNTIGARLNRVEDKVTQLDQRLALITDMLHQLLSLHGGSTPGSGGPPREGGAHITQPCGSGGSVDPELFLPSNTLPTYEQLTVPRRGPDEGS
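Schedule – 37 °C overnight plating, 90-min dark dye load, 20-min compound pretreatment · System – stable KCNQ1 CHO-K1 line · Probe or stimulus – thallium- and potassium-containing depolarizing buffer · Measured by – kinetic FluxOR fluorescence, 10 s baseline plus 110 s post-stimulus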
KCNQ1 block – inhibitors of human KCNQ1 potassium channel. P51787. CHO-K1 KCNQ1, FluxOR thallium flux fluorescence; stronger effect = higher value. B-score at 10 µM. 1.3% of 310,000 active. AID 2642;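 active = compounds whose thallium flux B-score, printed positive for inhibition, exceeds three library SD while starting fluorescence stays within three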;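 also: channel opened by potassium depolarization with thallium stimulus after 20 min compound exposure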
hERG inh – blocks human hERG, in counter-screen for Kir2.1 inhibitors; shares compounds with Kir21 block; hERG-expressing cells, thallium flux; inhibition, % at 10 µM; 20% of 320 active; AID 2236;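 also: host cells are CHO cells stably expressing hERG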
KCNK9 inh-2 – selectivity of Kir2.1 inhibitors: effect on human KCNK9. shares compounds with Kir21 block. KCNK9-expressing cells, ion flux inhibition. inhibition, % at 10 µM. 5% of 320 active. AID 2329
Kir2-1 patch inh – inhibitors of mouse Kir2.1 potassium channel; 71% of 320 active; inhibition, % at 25 µM; AID 463252; shares compounds with Kir21 block; Kir2.1 cells, automated patch-clamp current inhibition
Each line names hits and unclear results; the compound was inactive in the other large screens (follow-up assays come after a bar, where shown). Shown are actives, neighbours in structure and some others; about 3.7% of the full set was active somewhere. Unless noted, no rule for the calls is given here.

C=CCc1ccccc1OCCNCc1ccccc1	Kir21 block -8.9 | hERG inh inactive | KCNK9 inh-2 inactive | Kir2-1 patch inh 75%
Cc1ccc2nc(CCCc3nc4ccc(C)cc4[nH]3)[nH]c2c1	Kir21 block -8.6 | hERG inh inactive | KCNK9 inh-2 inactive | Kir2-1 patch inh inactive
Cc1cc(O)c2c(c1)CC1C3CCC4CC(=O)CCC4(C)C3CC(=O)C21C (stereo unspecified)	none (no result: hERG rescue, Kir21 block, KCNK9 inh-1, KCNQ1 act, KCNQ1 block)
O=C1C(Cc2c[nH]c3ccccc23)NC(=S)N1Cc1ccccc1 (stereo unspecified)	Kir21 block -6.4 | hERG inh inactive | KCNK9 inh-2 inactive | Kir2-1 patch inh 12%
Oc1c(Br)cc(Br)cc1CNc1cccc2cccnc12	none
CSc1ccc(CN2CCC(Cc3ccccc3)CC2)cc1	Kir21 block -16 | hERG inh 67% | KCNK9 inh-2 inactive | Kir2-1 patch inh 33%
CC(C)CCn1c2ccccc2c2cc(CC(N)=O)ccc21	none | hERG inh inactive | KCNK9 inh-2 inactive | Kir2-1 patch inh inactive
CCN(CC)CCCN(C(=O)c1ccc(OC)cc1)c1nc(-c2ccc(OC)cc2)cs1	Kir21 block -6.1 | hERG inh inactive | KCNK9 inh-2 inactive | Kir2-1 patch inh inactive
CC(C)(C)c1cc(Cl)ccc1OCCOCCN1CCCC1	Kir21 block -9.6 | hERG inh 58% | KCNK9 inh-2 inactive | Kir2-1 patch inh 9.2%
COc1ccccc1CNC(=O)CN(C)CC(=O)Nc1ccc(F)c(F)c1F	none (no result: hERG rescue, Kir21 block, KCNK9 inh-1, KCNQ1 act, KCNQ1 block)
CCOc1cc(/C=N/N=C(N)N)ccc1OCc1ccc(Cl)cc1	Kir21 block -16, KCNQ1 block 9 | hERG inh 60% | KCNK9 inh-2 inactive | Kir2-1 patch inh inactive
CCc1ccc(/C=C2\Oc3cc(OS(C)(=O)=O)ccc3C2=O)cc1	none
O=[N+]([O-])c1ccc(Sc2nccn2Cc2ccccc2)c([N+](=O)[O-])c1	Kir21 block -7.2 | hERG inh inactive | KCNK9 inh-2 inactive | Kir2-1 patch inh 35%
c1ccc(Cn2c(SCc3nc4ccccc4s3)nnc2-c2ccco2)cc1	Kir21 block -7 | hERG inh inactive | KCNK9 inh-2 inactive | Kir2-1 patch inh 13%
Clc1ccc(CNC2CCN(Cc3ccccc3)CC2)cc1	Kir21 block -13 | hERG inh 58% | KCNK9 inh-2 inactive | Kir2-1 patch inh 55%
CN(C)c1ccc(P(=O)(CC(=O)N/N=C/c2ccc(C#N)cc2)OCCCl)cc1 (stereo unspecified)	none
CC(CCCN(C)C)C(Cc1ccccc1)c1ccccc1 (stereo unspecified)	Kir21 block -6.4 | hERG inh inactive | KCNK9 inh-2 inactive | Kir2-1 patch inh 4.0%
CCCCNC(=O)CCSc1ccc(C)cc1	none
O=C(NN1CCCCCC1)c1ccccc1F	none (no result: hERG rescue, Kir21 block, KCNK9 inh-1, KCNQ1 act, KCNQ1 block)
CCC1CCC2(CC1)NC(=O)N(CC(=O)N1CCc3ccccc31)C2=O (stereo unspecified)	none (no result: hERG rescue, Kir21 block, KCNK9 inh-1, KCNQ1 act, KCNQ1 block)
COc1cc(OC)c(NC(=O)CNC(=O)Cn2ccc3ccccc3c2=O)cc1Cl	none
NC(=O)C1=C[C@@H](C2CCCCC2)C[C@@H](OCc2ccc(CO)cc2)O1	Kir21 block -7.7 | hERG inh inactive | KCNK9 inh-2 inactive | Kir2-1 patch inh 26%
COc1ccc(OCc2nnc(SCC(=O)NNC(=O)c3ccc(C)cc3)n2C)cc1	none
CCC1CCCCN1C(=S)NC(=O)c1cccc([N+](=O)[O-])c1 (stereo unspecified)	hERG rescue 20, KCNQ1 act 28 | hERG inh inactive | KCNK9 inh-2 inactive | Kir2-1 patch inh inactive
Cc1cc(NC(=O)CSc2nc(CC(C)(C)C)nc3c2c(=O)n(C)c(=O)n3C)no1	none | hERG inh inactive | KCNK9 inh-2 inactive | Kir2-1 patch inh inactive
c1ccc(-c2ccccc2OCCOCCN2CCc3ccccc3C2)cc1	Kir21 block -8.3 | hERG inh 66% | KCNK9 inh-2 inactive | Kir2-1 patch inh 39%
CCOC(=O)c1c(NC(=O)c2ccco2)sc2c1CCCC2	none
O=C(Nc1nc(-c2ccccc2)cs1)c1cccs1	none
CCn1c(CC(=O)Nc2ccc(C)cc2)n[nH]c1=S	none
c1ccc(COc2ccc(OCCCNC3CCCC3)cc2)cc1	Kir21 block -8.8 | hERG inh 47% | KCNK9 inh-2 inactive | Kir2-1 patch inh 26%
CCCn1c(=O)c(C(=O)NCc2ccncc2)c(O)c2ccccc21	none
COc1ccc(C(CCNC(C)c2ccccc2)C(C)C)cc1 (stereo unspecified)	Kir21 block -11 | hERG inh inactive | KCNK9 inh-2 inactive | Kir2-1 patch inh 2.7%
O=C(Nc1ccc(Cl)c(NC(=O)c2cccs2)c1)c1ccco1	none
CCOc1cccc(CNCc2cccnc2)c1OCc1ccccc1	Kir21 block -7.5 | hERG inh inactive | KCNK9 inh-2 inactive | Kir2-1 patch inh 40%
Cc1ccc2nc(NCc3ccccc3)[nH]c2c1	Kir21 block -10 | hERG inh inactive | KCNK9 inh-2 31% | Kir2-1 patch inh 72%
CCn1c(Sc2ccc(N)cc2Cl)nc2ccccc21	Kir21 block -6.3 | hERG inh inactive | KCNK9 inh-2 inactive | Kir2-1 patch inh 21%
COc1ccc(Cc2nnc(SCC(=O)Nc3ccc(N4CCOCC4)cc3)n2C)cc1	none
CC(O)CNCCCOc1cccc(Oc2ccccc2)c1 (stereo unspecified)	Kir21 block -7.6 | hERG inh inactive | KCNK9 inh-2 inactive | Kir2-1 patch inh 77%
O=C(CSc1nc2ccccc2c(=O)n1-c1ccccc1)N1CCc2ccccc21	none
CC(CCc1ccccc1)NC(=O)CC(C)c1ccccc1 (stereo unspecified)	Kir21 block -8 | hERG inh inactive | KCNK9 inh-2 inactive | Kir2-1 patch inh 38%
CN1CCC(=O)N([C@H](CO)c2ccccc2)CC1	none
CC(C)CCN(Cc1ccco1)S(=O)(=O)c1csc(C(N)=O)c1	Kir21 block -8.2 | hERG inh inactive | KCNK9 inh-2 inactive | Kir2-1 patch inh 22%
CCC1Oc2ccccc2N(CC(=O)NCc2cccs2)C1=O (stereo unspecified)	none
COc1ccc(NC(=O)CSc2nc3n[nH]c(C)c3c(=N)n2-c2ccc(Cl)c(C)c2)cc1OC	none
